Here are results for two compounds from ChEMBL document CHEMBL1687708, “Efficacy of oritavancin in a murine model of Bacillus anthracis spore inhalation anthrax” (Antimicrob Agents Chemother, 2008).

What all share (assay type): functional
Experiment [1] has as its system Bacillus cereus. The experiment in a line: Antimicrobial activity against Bacillus cereus ATCC 4342 by broth microdilution method. In outline: (§1)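 B. cereus ATCC 4342 went through stepwise selection for 20 cycles in cation-adjusted Mueller-Hinton broth with doubling drug dilutions. Each cycle was seeded from the previous day's 0.5× MIC wells, in two independent rounds per drug. Selectants showing a fourfold or greater MIC rise were passaged 5 days without drug. Their MICs were then read alongside the parent strain. Oritavancin assays carried 0.002% polysorbate 80 throughout.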
Background: In broth dilution the organism is exposed to a series of concentrations in liquid medium.

Experiment [2] deals with Bacillus cereus. The experiment in a line: Antimicrobial activity against Bacillus cereus ATCC 4342 selected after 20 daily cycles of drug selection followed by 5 days of nonselective growth by broth microdilution method. The conditions noted are these: ATCC 4342, 120 h. In outline:
as §1

Experiment [3] concerns Bacillus cereus. The experiment in a line: Ratio of MIC for Bacillus cereus ATCC 4342 selected after 20 daily cycles of drug selection followed by 5 days of nonselective growth to MIC for Bacillus cereus ATCC 4342. An outline of the steps: as §1

In brackets after ≈: the same amount, converted by molar mass. Bounds are passed on as bounds.

As a reminder, the MIC is the lowest concentration that inhibits growth of the organism. Regarding `CC1(C)S[C@@H]2[C@H](NC(=O)Cc3ccccc3)C(=O)N2[C@H]1C(=O)O` [PENICILLIN G], the results for the MIC in the experiment on Bacillus cereus [1] and against Bacillus cereus [2] were 0.008 µg/mL (≈ 0.0239 µM) and over 0.06 µg/mL, respectively. Besides, the Ratio with Bacillus cereus [3] is over 8.

For the compound `CO[C@H]1/C=C/O[C@@]2(C)Oc3c(C)c(O)c4c(O)c(c(/C=N/N5CCN(C)CC5)c(O)c4c3C2=O)NC(=O)/C(C)=C\C=C\[C@H](C)[C@H](O)[C@@H](C)[C@@H](O)[C@@H](C)[C@H](OC(C)=O)[C@@H]1C` [RIFAMPIN], the figures for the MIC in the experiment on Bacillus cereus [1] and in the experiment with Bacillus cereus [2] were 0.03 µg/mL (≈ 0.0365 µM) and 0.25 µg/mL (≈ 0.304 µM), respectively. In addition, in the experiment on Bacillus cereus [3], the Ratio is 8.
